# Measured values: article PMC4804314 (Pharmacology Research & Perspectives, 2016)
# Read-outs that look alike come from different tables or passages of the source. Marks after values point to notes of the source that are not given here.
# How the values were obtained:
# [1] = Plasma pharmacokinetics in Cynomolgus monkey after i.v. bolus; type: in vivo, Cynomolgus monkey (Macaca fascicularis)
# How it was run: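 Female Cynomolgus monkeys (n = 3), single i.v. bolus of [14C]-test compound. Plasma was sampled predose and at 0.1, 0.5, 1.0, 2, 4, 8, 24 and 48 h. Total radioactivity was read by LSC and parent compound by LC/MS/MS. PK parameters came from noncompartmental analysis as in mouse.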
# [2] = Plasma pharmacokinetics in mouse after i.v. bolus; type: in vivo, mouse (NMRI); conditions: for level at 0.1 h / level at 0.25 h / level at 2 h: NMRI, plasma
# How it was run: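 Male and female NMRI mice, i.v. bolus of [14C]-test compound, 2.5 mg/kg (4.2 μmol/kg). Blood was taken by exsanguination under anesthesia (n = 3/time point) and spun 2 min at 10,000g. Plasma was counted by LSC from predose to 72 h. A separate unlabeled-dose study gave plasma from predose to 8 h for parent by validated LC/MS/MS. Noncompartmental analysis was used, with clearance related to hepatic blood flow.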
# [3] = Biological stability of the radiolabel; type: in vivo, rat; conditions: rats, within 72 h after dosing
# [4] = NADPH-dependent metabolism by mouse liver microsomes; type: in vitro ADME; conditions: mice, 10 and 100 µM, up to 6 h
# [5] = Excretion of total radioactivity in mouse; type: in vivo, mouse (NMRI)
# How it was run: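 Male and female NMRI mice got an i.v. bolus of [14C]-test compound, 2.5 mg/kg. Urine and feces were collected 0–8 h, 8–24 h, then every 24 h to 120 h. Urine from timed pooled samples (n = 3) was counted by LSC. Feces were homogenized in water with carboxymethylcellulose, and 1 g aliquots were dried at 60°C/12 h and combusted. Minced carcasses (0.5 g aliquots) and tail segments were combusted for residual radioactivity.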
# [6] = ref Becker et al. 2015, cited from earlier work
# [7] = tested on: sandwich‐cultured mouse (NMRI) hepatocytes; test: Hepatobiliary disposition in sandwich-cultured mouse hepatocytes; type: in vitro ADME; conditions: for BEI / CLbiliary / Intracellular concentration / Cellular accumulation Avg. / Total accumulation Avg.: 20 min; for Cellular accumulation Avg. / Total accumulation Avg.: mean ± SD of triplicate wells
# [8] = NADPH-dependent metabolism by monkey liver microsomes; type: in vitro ADME; conditions: monkeys, 10 and 100 µM, up to 6 h
# [9] = Metabolite profiling of monkey plasma, urine and feces by radio-HPLC; type: in vivo, Cynomolgus monkey (Macaca fascicularis); conditions: Cynomolgus monkey, i.v.
# How it was run: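 Monkey samples after i.v. [14C]-test compound, 2.0 mg/kg. Plasma at 0.1–8 h was extracted twice with ethanol and centrifuged, and extracts went to LSC and radio-HPLC. Precipitates were combusted for total radioactivity. Urine (0–8 h, 8–24 h, then 24-h intervals to 120 h) was evaporated and reconstituted in mobile phase. Feces were processed as for mouse. Isocratic acetonitrile/ammonium acetate pH 4 on RP8e, UV 230 nm with radiodetection.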
# human hepatocytes = test: Metabolism in cultured human hepatocytes; type: in vitro ADME; conditions: 1 and 10 µg/mL, up to 24 h
# [10] = NADPH-dependent metabolism by human liver microsomes; type: in vitro ADME; conditions: humans, 10 and 100 µM, up to 6 h
# rat hepatocytes = test: Metabolism in cultured rat hepatocytes; type: in vitro ADME; conditions: 1 and 10 µg/mL, up to 24 h
# [11] = Excretion of total radioactivity in monkey; type: in vivo, Cynomolgus monkey (Macaca fascicularis)
# How it was run: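 Female Cynomolgus monkeys (n = 3) got a single i.v. bolus of [14C]-test compound, 2.0 mg/kg. Urine and feces were collected 0–8 h, 8–24 h, then in 24-h intervals to 120 h. Both were counted by LSC as in the mouse study, with feces dried and combusted first. Excretion was expressed as % of radioactive dose.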
# [12] = Plasma pharmacokinetics in rabbit after i.v. infusion; type: in vivo, Chinchilla rabbit
# How it was run: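 Chinchilla rabbits received a 4-h infusion into the ear vein at 50, 150 or 450 mg/kg/d. Plasma was sampled before and at 2, 4, 4.25, 4.5, 5, 7 and 10 h after infusion start.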
# [13] = Distribution of radioactivity in pigmented mice; type: in vivo; conditions: eyes and skin
# [14] = Quantitative tissue distribution; type: in vivo, mouse (NMRI); conditions: for dose found in the carcasses: 24 h postdose
# How it was run: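 Male and female NMRI mice got i.v. [14C]-test compound, 2.5 mg/kg (n = 3/time), with tissues excised at 0.1, 0.5, 2, 8 and 24 h. Larger organs were homogenized and small tissues taken whole. Carcasses were included. Samples were dried at about 60°C for 12 h, combusted in a sample oxidizer and read by LSC.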
# [15] = cynomolgus monkey, in vivo, iv, 2 mg/kg
# [16] = female, cynomolgus monkey, plasma, iv, 2 mg/kg
# [17] = human, male, 0–144 h, n = 5, listed as [^14C]‐cilengitide
smiles,measurement,setting,value
"CC(C)[C@H]1C(=O)N[C@@H](CCCN=C(N)N)C(=O)NCC(=O)N[C@@H](CC(=O)O)C(=O)N[C@H](Cc2ccccc2)C(=O)N1C [cilengitide, cyclo‐(Asp‐D‐Phe‐N‐MeVal‐Arg‐Gly)]",half-life,"[1]; cynomolgus monkey, in vivo",1.25 h
same,clearance,"[1]; cynomolgus monkey, in vivo, Plasma CL, monkey, value used for allometry",4.83 mL/min/kg
same,AUC,[1]; [15],6460 ng·h/mL
same,Vd,[1]; [15],0.35 L/kg
same,half-life,[1]; [15],1.1 h
same,level at 0.1 h,[1]; [16],7020 ng/mL
same,level at 0.5 h,[1]; [16],3400 ng/mL
same,level at 8 h,[1]; [16],24.6 ng/mL
same,clearance as share of hbf,[1]; monkey,12%
same,clearance as share of hepatic blood flow (hbf),[2]; female mice,60%
same,level at 0.1 h,"[2]; female, mouse, iv, 2.5 mg/kg",2490 ng/mL
same,level at 0.25 h,"[2]; female, mouse, iv, 2.5 mg/kg",448 ng/mL
same,level at 2 h,"[2]; female, mouse, iv, 2.5 mg/kg",6.3 ng/mL
same,clearance as share of hepatic blood flow (hbf),[2]; male mice,105%
same,level at 0.1 h,"[2]; male, mouse, iv, 2.5 mg/kg",1240 ng/mL
same,level at 0.25 h,"[2]; male, mouse, iv, 2.5 mg/kg",439 ng/mL
same,level at 2 h,"[2]; male, mouse, iv, 2.5 mg/kg",8 ng/mL
same,clearance,"[2]; mouse, in vivo, Plasma CL, value used for allometry",63.5 mL/min/kg
same,Vd,"[2]; mouse, in vivo, Vdss, range over both species (mouse and monkey)",0.32 to 1.6 L/kg
same,AUC,"[2]; mouse, in vivo, iv, 2.5 mg/kg, AUC0‐∞ of parent drug, male mice, 2.5 mg/kg i.v.",440 ng·h/mL
same,Vd,"[2]; mouse, in vivo, iv, 2.5 mg/kg, apparent Vdss, female mice, 2.5 mg/kg i.v.",0.56 L/kg
same,Vd,"[2]; mouse, in vivo, iv, 2.5 mg/kg, apparent Vdss, male mice, 2.5 mg/kg i.v.",1.6 L/kg
same,clearance,"[2]; mouse, in vivo, iv, 2.5 mg/kg, plasma clearance, female mice, 2.5 mg/kg i.v.",53.3 mL/min/kg
same,clearance,"[2]; mouse, in vivo, iv, 2.5 mg/kg, plasma clearance, male mice, 2.5 mg/kg i.v.",94.7 mL/min/kg
same,half-life,"[2]; mouse, in vivo, t1/2, mouse, value used for allometry",0.34 h
same,dose exhaled as [^14C]‐CO2,[3],less than 0.1 % of the dose
same,metabolism by liver microsomes,[4],poorly metabolized
same,extent of renal excretion,[5],10%
same,dose recovered in urine as unchanged drug,[6]; human volunteers,77.5%
same,Excretion of radioactivity in feces,"[6]; human, male, 0–24 h, n = 5",∼9.0 % dose
same,"Excretion of radioactivity, total","[6]; human, male, 0–24 h, n = 5",∼87 % dose
same,Excretion of radioactivity in feces,"[6]; human, male, 0–144 h, n = 5",15.5 % dose
same,Excretion of radioactivity in urine,"[6]; human, male, 0–144 h, n = 5",79 % dose
same,Excretion of radioactivity in feces,[6]; [17],15.5 ^d % dose
same,Excretion of radioactivity in urine,[6]; [17],79.0 ^d % dose
same,extent of renal excretion,[6]; human,~ 80%
same,components found in human plasma and urine,[6],parent compound was the only component found
same,renal clearance compared with creatinine clearance of each subject,[6],below the creatinine clearance
same,uptake into hepatocytes,[7],fairly robust
same,BEI,[7]; 10 μmol/L,29.3%
same,CLbiliary,[7]; 10 μmol/L,0.701 mL/min/kg
same,Intracellular concentration,[7]; 10 μmol/L,4.13 µM
same,Cellular accumulation Avg.,[7]; 10 μmol/L,33.3 ± 1.4 pmol/mg
same,Total accumulation Avg.,[7]; 10 μmol/L,47.1 ± 1.7 pmol/mg
same,BEI,[7]; 250 μmol/L,43.3%
same,CLbiliary,[7]; 250 μmol/L,2.74 mL/min/kg
same,Intracellular concentration,[7]; 250 μmol/L,219 µM
same,Cellular accumulation Avg.,[7]; 250 μmol/L,1768 ± 14 pmol/mg
same,Total accumulation Avg.,[7]; 250 μmol/L,3115 ± 32 pmol/mg
same,biliary efflux (BEI),[7]; 10 and 250 μmol/L,30–40%
same,intracellular concentration (Cic),[7]; exposure 10 μmol/L,4.13 µmol/L
same,intracellular concentration (Cic),[7]; exposure 250 μmol/L,219 µmol/L
same,metabolism by liver microsomes,[8],poorly metabolized
same,"unchanged drug in plasma, share of total drug‐related material",[9],> 85%
same,metabolism by cultured hepatocytes,human hepatocytes,poorly metabolized
same,metabolism by liver microsomes,[10],poorly metabolized
same,metabolism by cultured hepatocytes,rat hepatocytes,poorly metabolized
same,extent of renal excretion,[11],56%
same,level at 4 h,"[12]; Chinchilla, rabbit, plasma, iv, 50 mg/kg",34200 to 38500 ng/mL
same,clearance in comparison to hbf,[12]; female rabbits,~15%
same,clearance,"[12]; rabbit, in vivo",6 mL/min/kg
same,half-life,"[12]; rabbit, in vivo, 450 mg/kg, apparent half‐life, rabbit, 450 mg/kg dose group",~1 h
same,melanin binding,[13],no relevant melanin binding
same,dose found in the carcasses,[14]; female mice,0.4 % of the dose
same,dose found in the carcasses,[14]; male mice,0.8 % of the dose
same,concentrations in reproductive organs relative to plasma,"[14]; mice, after 8 h",6–14 times higher
